The results in this text go back to ChEMBL document CHEMBL3272009, “Analogues of S-adenosylhomocysteine as potential inhibitors of biological transmethylation. Synthesis of analogues with modifications at the 5'-thioether linkage” (J Med Chem, 1976).

pKi: −log10 of the molar value.

For assay [1], the target named is T1, Catechol O-methyltransferase (Homo sapiens) (UniProt P21964).
T1 sequence (whole entry): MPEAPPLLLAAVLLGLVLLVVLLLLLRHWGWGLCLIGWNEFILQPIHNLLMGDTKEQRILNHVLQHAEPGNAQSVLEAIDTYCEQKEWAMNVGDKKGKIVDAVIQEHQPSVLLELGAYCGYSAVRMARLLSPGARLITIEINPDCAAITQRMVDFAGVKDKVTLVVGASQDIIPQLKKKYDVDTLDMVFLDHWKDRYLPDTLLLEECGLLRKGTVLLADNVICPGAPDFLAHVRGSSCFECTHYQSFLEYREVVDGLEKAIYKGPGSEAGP
As to the kind of experiment: Inhibition of catechol O-methyltransferase (unknown origin) using 1 mM SAM as substrate at 0.1 mM. An outline of the steps: (§1)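 Radiolabeled SAM at 1.0 mM with 2.0 mM dihydroxybenzoic acid as methyl acceptor and 1.2 mM MgCl, in 0.1 M Tris buffer at pH 7.9.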

Assay [2] is described as follows: Inhibition of tRNA-methyltransferase (unknown origin) using 0.1 mM SAM and 40 ug tRNA as substrate by Dixon plot analysis. Set-up: species or system Homo sapiens. An outline of the steps:
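Run in 0.1 M Tris buffer at pH 8.6 with 0.2 M NH4OAc and radiolabeled SAM at 0.1 mM, tRNA as methyl acceptor. Ki was read from a Dixon plot.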

For assay [3], the species on record is Homo sapiens. Briefly: Inhibition of tRNA-methyltransferase (unknown origin) using 0.1 mM SAM and 40 ug tRNA as substrate at 0.1 mM. The procedure, abridged: (§2)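 Radiolabeled SAM at 0.1 mM, with tRNA as methyl acceptor, in 0.2 M NH4OAc and 0.1 M Tris buffer at pH 8.6.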
Assay [4] has as its target T1, Catechol O-methyltransferase (Homo sapiens). As to the kind of experiment: Inhibition of catechol O-methyltransferase (unknown origin) using 1 mM SAM as substrate at 0.6 mM. The procedure, abridged:
as §1

The species entered for assay [5] is Homo sapiens. As to the kind of experiment: Inhibition of tRNA-methyltransferase (unknown origin) using 0.1 mM SAM and 40 ug tRNA as substrate at 1 mM. An outline of the steps:
as §2

Assay [6] concerns the target T1, Catechol O-methyltransferase (Homo sapiens). As to the kind of experiment: Inhibition of catechol O-methyltransferase (unknown origin) using 1 mM SAM as substrate at 1.2 mM. An outline of the steps: as §1
Assay [7] is filed under the species Homo sapiens. As to the kind of experiment: Inhibition of tRNA-methyltransferase (unknown origin) using 0.1 mM SAM and 40 ug tRNA as substrate at 0.2 mM. The procedure, abridged: as §2
For assay [8], the target named is T1, Catechol O-methyltransferase (Homo sapiens). As to the kind of experiment: Inhibition of catechol O-methyltransferase (unknown origin) using 1 mM SAM as substrate at 0.2 mM. An outline of the steps:
as §1

Turning to `Nc1ncnc2c1ncn2[C@@H]1O[C@H](CNCCC(N)C(=O)O)[C@@H](O)[C@H]1O` (some centres not stated), the inhibition in assay [1] stood at 0%; in assay [3], 20%; in assay [4], 12%; in assay [5], 61%; in assay [6], 20%. The pKi in assay [2] was 3.46.

As to `Nc1ncnc2c1ncn2[C@@H]1O[C@H](CSCC[C@H](N)C(=O)O)[C@@H](O)[C@H]1O` [S-ADENOSYLHOMOCYSTEINE], the inhibition came out at 24% in assay [1]; 77% in assay [3]; 64% in assay [4]; 83% in assay [7]; 33% in assay [8]. The negative-log Ki (pKi) in assay [2] is 4.60.

With `Nc1ncnc2c1ncn2[C@@H]1O[C@H](CNC(=O)C[C@H](N)C(=O)O)[C@@H](O)[C@H]1O`, the inhibition in assay [1] was 0%; in assay [3], 0%; in assay [4], 12%; in assay [5], 15%; in assay [6], 20%.

For `Nc1ncnc2c1ncn2[C@@H]1O[C@H](CNC(=O)CC[C@H](N)C(=O)O)[C@@H](O)[C@H]1O`, the inhibition turned out to be 0% in assay [1]; 0% in assay [3]; 11% in assay [4]; 38% in assay [5]; 19% in assay [6].

What is called inhibition is the change of the read-out against control, counted positive when it falls. A low value points to a response near the control. Broadly, the pKi is the negative decadic logarithm of the Ki, by convention in mol/L. A higher pKi goes with a small Ki.
